Reference: ChEMBL document CHEMBL3259615, “Combination of triple bond and adamantane ring on the vitamin D side chain produced partial agonists for vitamin D receptor” (J Med Chem, 2014)
Active and inactive are the calls of the source. The calls are words filed in the database; no cut-off is given here.

Experiments:
U-937 [1] = assay: Induction of cyp24A1 mRNA expression in human U937 cells at 100 nM after 24 hrs by real-time PCR relative to 1-alpha,25-dihydroxyvitamin D3; format: functional
In short: (§1)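 Cells seeded at 1 × 10⁴ per well and treated 24 h later with ethanol vehicle or 100 nM ligand for 24 h. Total RNA taken by a chloroform method, reverse-transcribed, and target mRNA quantified by SYBR Green real-time PCR, normalized to ACTIN mRNA. Culture media: HEK293 in DMEM 5% FBS; SW480 and HaCaT in DMEM 10% FBS; MG63 in MEM 10% FBS; THP-1 and U937 in RPMI1640 10% FBS; all at 37 °C, 5% CO₂.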

Vitamin D3 receptor [2] = molecular target: T1, Vitamin D3 receptor (Homo sapiens, UniProt P11473); assay: Displacement of [3H]-1,25(OH)2D3 from GST-fused human VDR-LBD expressed in Escherichia coli BL21
T1 sequence (P11473 whole entry): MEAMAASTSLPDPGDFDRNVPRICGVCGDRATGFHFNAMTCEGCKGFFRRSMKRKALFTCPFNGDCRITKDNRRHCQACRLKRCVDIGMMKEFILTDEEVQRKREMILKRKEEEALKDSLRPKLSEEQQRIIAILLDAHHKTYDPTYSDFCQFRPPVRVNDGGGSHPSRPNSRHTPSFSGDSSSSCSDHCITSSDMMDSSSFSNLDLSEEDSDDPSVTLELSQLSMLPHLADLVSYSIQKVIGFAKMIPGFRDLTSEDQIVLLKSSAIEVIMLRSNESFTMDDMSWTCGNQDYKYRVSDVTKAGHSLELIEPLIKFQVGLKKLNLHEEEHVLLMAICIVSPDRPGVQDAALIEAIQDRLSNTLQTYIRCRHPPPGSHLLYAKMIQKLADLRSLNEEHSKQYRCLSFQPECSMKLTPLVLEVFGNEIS
In short: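 hVDR-LBD (aa 140–427) as a GST fusion from E. coli BL21 sonicated lysate, 1 μg in pH 7.5 Tris/KCl/DTT/CHAPS buffer with BSA. Ligand in EtOH was preincubated 30 min at RT. [26,27-methyl-³H]-1,25(OH)₂D₃ was then added for 20 h at 4 °C. Free ligand was removed with dextran-coated charcoal and centrifugation, and bound radioactivity counted. IC50 from at least two triplicate runs.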

[3] = molecular target: T2, Vitamin D3 receptor (Homo sapiens) (UniProt P11473); settings: HEK293, 10 to 1000 nM
T2 sequence (whole entry): T1 sequence (P11473 whole entry)

SW480 [4] = assay: Induction of cyp24A1 mRNA expression in human SW480 cells at 100 nM after 24 hrs by real-time PCR relative to 1-alpha,25-dihydroxyvitamin D3; format: functional; in short: as §1
U-937 [5] = assay: Induction of cathelicidine antimicrobial peptide mRNA expression in human U937 cells at 100 nM after 24 hrs by real-time PCR relative to 1-alpha,25-dihydroxyvitamin D3; format: functional; in short: as §1
MG-63 = assay: Induction of cyp24A1 mRNA expression in human MG63 cells at 100 nM after 24 hrs by real-time PCR relative to 1-alpha,25-dihydroxyvitamin D3; format: functional; in short: as §1
HaCaT [6] = assay: Induction of cathelicidine antimicrobial peptide mRNA expression in human HaCaT cells at 100 nM after 24 hrs by real-time PCR relative to 1-alpha,25-dihydroxyvitamin D3; format: functional; in short: as §1
Vitamin D3 receptor [7] = molecular target: T1, Vitamin D3 receptor; assay: Activation of human VDR expressed in HEK293 cells cotransfected CMX-GAL4-RXRalpha and 4-tk-LUC assessed as heterodimerization with RXRalpha by mammalian two-hybrid assay; format: cell-based
In short: (§2)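 HEK293 cells in DMEM with 5% FBS, per well: 50 ng TK-MH100(UAS)×4-LUC reporter, 10 ng pCMX-β-galactosidase, 15 ng pCMX-VP16-VDR, and 15 ng of a GAL4 fusion. The fusion was RXRα for heterodimerisation, SRC-1 for coactivator binding, N-CoR, or SMRT (NCoR2). Cells were treated across a concentration range. Luciferase was normalised to β-galactosidase.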

Vitamin D3 receptor [8] = molecular target: T1, Vitamin D3 receptor; assay: Transactivation of human VDR expressed in HEK293 cells cotransfected with mouse VDRE, Tk-Sppx3-LUC reporter plasmid measured after 24 hrs by luciferase reporter assay; format: cell-based
In short: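 HEK293 cells in DMEM with 5% FBS, calcium phosphate-transfected per well with 50 ng TK-Spp×3-LUC (mouse osteopontin VDRE), 10 ng pCMX-β-galactosidase, 15 ng pCMX-VDR and 15 ng pCMX-RXRα. Compounds were tested across a concentration range and cells harvested after 16–24 h. Luciferase was normalised to β-galactosidase. EC50 and efficacy relative to 1,25(OH)₂D₃.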

HEK293 [9] = assay: Induction of cyp24A1 mRNA expression in HEK293 cells at 100 nM after 24 hrs by real-time PCR relative to 1-alpha,25-dihydroxyvitamin D3; format: functional, Homo sapiens; in short: as §1
SW480 [10] = assay: Induction of TRPV6 mRNA expression in human SW480 cells at 100 nM after 24 hrs by real-time PCR relative to 1-alpha,25-dihydroxyvitamin D3; format: functional; in short: as §1
THP-1 [11] = assay: Induction of cathelicidine antimicrobial peptide mRNA expression in human THP1 cells at 100 nM after 24 hrs by real-time PCR relative to 1-alpha,25-dihydroxyvitamin D3; format: functional; in short: as §1
THP-1 [12] = assay: Induction of cyp24A1 mRNA expression in human THP1 cells at 100 nM after 24 hrs by real-time PCR relative to 1-alpha,25-dihydroxyvitamin D3; format: functional; in short: as §1
Vitamin D3 receptor [13] = molecular target: T1, Vitamin D3 receptor; assay: Activation of human VDR expressed in HEK293 cells cotransfected CMX-GAL4-SRC1 and 4-tk-LUC assessed as SRC1 interaction with AF2 surface of VDR by mammalian two-hybrid assay; format: cell-based; in short: as §2
Vitamin D3 receptor [14] = molecular target: T1, Vitamin D3 receptor; assay: Activation of human VDR expressed in HEK293 cells cotransfected CMX-GAL4-N-CoR and 4-tk-LUC assessed as inhibition of N-CoR binding to VDR by mammalian two-hybrid assay; format: cell-based; in short: as §2
HaCaT [15] = assay: Induction of cyp24A1 mRNA expression in human HaCaT cells at 100 nM after 24 hrs by real-time PCR relative to 1-alpha,25-dihydroxyvitamin D3; format: functional; in short: as §1
Vitamin D3 receptor [16] = molecular target: T1, Vitamin D3 receptor; assay: Activation of human VDR expressed in HEK293 cells cotransfected CMX-GAL4-NCoR2 and 4-tk-LUC assessed as inhibition of NCoR2 binding to VDR by mammalian two-hybrid assay; format: cell-based; in short: as §2
HEK293 [17] = assay: Induction of cyp24A1 mRNA expression in HEK293 cells at 100 nM after 24 hrs by real-time PCR; format: functional, cell-based; settings: Homo sapiens; in short: as §1
[18] = molecular target: T2, Vitamin D3 receptor (Homo sapiens); assay: Inhibition of 1,25(OH)2D3-induced transactivation of human VDR expressed in HEK293 cells cotransfected with mouse VDRE, Tk-Sppx3-LUC reporter plasmid measured after 24 hrs by luciferase reporter assay; format: cell-based
In short: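 HEK293 cells in DMEM with 5% FBS were calcium-phosphate cotransfected with TK-Spp×3-LUC reporter, pCMX-β-galactosidase, pCMX-VDR and pCMX-RXRα. Cells were then exposed to a range of test concentrations together with 10 nM 1,25(OH)₂D₃. Harvest came 16–24 h later, with luciferase normalized to β-galactosidase.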

U-937 [19] = assay: Induction of cathelicidine antimicrobial peptide mRNA in human U937 cells at 100 nM after 24 hrs by real-time PCR relative to skin cells; format: functional
In short: (§3)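 THP-1 and U937 cells were grown in RPMI1640 with 10% FBS and penicillin/streptomycin at 37 °C under 5% CO₂, and plated at 1 × 10⁴ cells/well. After 24 h, cells got an ethanol control, 100 nM 1,25(OH)₂D₃ or 100 nM analogue for 24 h. RNA was extracted by a chloroform method and reverse-transcribed. CAMP was measured by SYBR Green real-time PCR, normalized to ACTIN mRNA and compared with 1,25(OH)₂D₃.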

THP-1 [20] = assay: Induction of cathelicidine antimicrobial peptide mRNA expression in human THP1 cells at 100 nM after 24 hrs by real-time PCR relative to skin cells; format: functional; in short: as §3

IC50 (Vitamin D3 receptor [2]) [nM]	inhibition [3]	EC50 (Vitamin D3 receptor [7]) [nM]	EC50 (Vitamin D3 receptor [8]) [nM]	EC50 (Vitamin D3 receptor [13]) [nM]	EC50 (Vitamin D3 receptor [14]) [nM]	EC50 (Vitamin D3 receptor [16]) [nM]	Compound	Activity (U-937 [1]) [%]	Activity (SW480 [4]) [%]	Activity (U-937 [5]) [%]	Activity (MG-63) [%]	Activity (HaCaT [6]) [%]	Activity (HEK293 [9]) [%]	Activity (SW480 [10]) [%]	Activity (THP-1 [11]) [%]	Activity (THP-1 [12]) [%]	Activity (HaCaT [15]) [%]	Activity (HEK293 [17])	fold change (FC) (U-937 [19])	fold change (FC) (THP-1 [20])	also measured
12	Active	4.4	6.6	15	4	4.1	C=C1[C@H](O)CC(=C/C=C2\CCC[C@]3(C)[C@@H]([C@H](C)CC#C[C@H](O)C45CC6CC(CC(C6)C4)C5)CC[C@@H]23)C[C@H]1O	1	32	30	5	15	15	30	20	1	22				
							C=C1/C(=C\C=C2/CCC[C@]3(C)[C@@H]([C@H](C)CCCC(C)(C)O)CC[C@@H]23)C[C@@H](O)C[C@@H]1O											Active			
0.5	inactive	0.6	0.07	1.5	0.4	0.5	C=C1[C@H](O)CC(=C/C=C2\CCC[C@]3(C)[C@@H]([C@H](C)CC#C[C@@H](O)C45CC6CC(CC(C6)C4)C5)CC[C@@H]23)C[C@H]1O	85	50	125	50	60		65	105	70	30	Active			
							C=C1[C@H](O)CC(=C/C=C2\CCC[C@]3(C)[C@@H]([C@H](C)/C=C/C[C@H](O)C45CC6CC(CC(C6)C4)C5)CC[C@@H]23)C[C@H]1O														inhibition [18]: Dose-dependent effect
12	Active	0.8	1.1	13.5	1.8	2.8	C=C1[C@H](O)CC(=C/C=C2\CCC[C@]3(C)[C@@H]([C@H](C)CC#C[C@@H](O)CC45CC6CC(CC(C6)C4)C5)CC[C@@H]23)C[C@H]1O	50	10	65	50	15	30	35	55	10	10		3.5	3.5	
13	Active	2.3	1.5	6.5	3.7	2.4	C=C1[C@H](O)CC(=C/C=C2\CCC[C@]3(C)[C@@H]([C@H](C)CC#C[C@H](O)CC45CC6CC(CC(C6)C4)C5)CC[C@@H]23)C[C@H]1O	50	10	75	50	20	45	40	74	10	10		3.5	3.5	
